Published values pooled from the literature.
Protocols differ between the studies behind these lines.
Matrix: Caco-2

`Cc1cc(-c2ccnc3[nH]cc(F)c23)cc(F)c1[C@@]1(O)[C@H](C)CN(C(=O)CN)C[C@@H]1C` gave a Papp of 5.2 ×10⁻⁶ cm/s (10 µM).
The Papp B→A of `O=C(CCc1ccc(O)cc1)c1c(O)cc(O)cc1O` is reported as 12.2 ×10⁻⁶ cm/s (100 µg/mL; 2 h).
`O=c1cc(-c2ccc(O)cc2)oc2c([C@@H]3O[C@H](CO)[C@@H](O)[C@H](O)[C@H]3O)c(O)cc(O)c12` has a Papp A→B of 0.322 ×10⁻⁶ cm/s (200 µg/mL).
The Papp B→A of `Cc1cc(C)c(CNC(=O)c2cc(Cl)c3c(c2C)O[C@@](C)([C@H]2CC[C@H](N(C)C)CC2)O3)c(=O)[nH]1` is reported as 20.7 ×10⁻⁶ cm/s (1 µM).
With `O=C(Nc1ccc(OC(F)(F)F)cc1)N[C@H]1CC[C@H](Oc2ccc(C(=O)O)cc2)CC1` the Papp was 4.76 ×10⁻⁶ cm/s.
`COc1ccc(CCC(=O)c2c(O)cc(O[C@@H]3O[C@H](CO)[C@@H](O)[C@H](O)[C@H]3O[C@@H]3O[C@@H](C)[C@H](O)[C@@H](O)[C@H]3O)cc2O)cc1O` has a Papp B→A of 8.96 ×10⁻⁶ cm/s (100 µg/mL; 2 h).
`CNC(=O)c1ccccc1Nc1cc(Nc2ccc(N3CCOCC3)cc2OC)ncc1C(F)(F)F` gave a Papp of 18 ×10⁻⁶ cm/s (20 µM; 2 h).
With `O=C1CCC(N2Cc3cc(C4CCN(Cc5ccccc5)CC4)ccc3C2=O)C(=O)N1` (stereo not drawn) the Papp was 8.1 ×10⁻⁶ cm/s (10 µM; 2 h).
For `C[C@@H]1O[C@@H](OC[C@H]2O[C@@H](Oc3c(-c4ccc(O)c(O)c4)oc4cc(O)cc(O)c4c3=O)[C@H](O)[C@@H](O)[C@@H]2O)[C@H](O)[C@H](O)[C@H]1O`, the Papp A→B was 0.228 ×10⁻⁶ cm/s (50 µg/mL).
With `COc1ccc(-c2cc(=O)c3c(O)cc(O[C@@H]4O[C@H](CO[C@@H]5O[C@@H](C)[C@H](O)[C@@H](O)[C@H]5O)[C@@H](O)[C@H](O)[C@H]4O)cc3o2)cc1O` the Papp B→A was 35.1 ×10⁻⁶ cm/s (100 µg/mL; 2 h).
`Cc1cc(-c2ccnc3[nH]cc(F)c23)cc(F)c1[C@@]1(O)[C@H](C)CN(C2CCS(=O)(=O)CC2)C[C@@H]1C` gave a Papp of 14.8 ×10⁻⁶ cm/s (10 µM).
With `O=S1(=O)OC(c2ccc(O)cc2)(c2ccc(O)cc2)c2ccccc21` the Papp was 0.54 ×10⁻⁶ cm/s.
